According to ChEMBL document CHEMBL1138208, “Discovery of N-[(1S,2S)-3-(4-Chlorophenyl)-2- (3-cyanophenyl)-1-methylpropyl]-2-methyl-2- {[5-(trifluoromethyl)pyridin-2-yl]oxy}propanamide (MK-0364), a novel, acyclic cannabinoid-1 receptor inverse agonist for the treatment of obesity” (J Med Chem, 2006):
The source made the active and inactive calls. No cut-off for these calls is given here.

Columns and labels:
Cannabinoid receptor 1 = Cannabinoid receptor 1 (Homo sapiens, UniProt P21554); experiment: biochemical; type: cell-based, CHO
Cannabinoid receptor 1, sequence (P21554 whole entry): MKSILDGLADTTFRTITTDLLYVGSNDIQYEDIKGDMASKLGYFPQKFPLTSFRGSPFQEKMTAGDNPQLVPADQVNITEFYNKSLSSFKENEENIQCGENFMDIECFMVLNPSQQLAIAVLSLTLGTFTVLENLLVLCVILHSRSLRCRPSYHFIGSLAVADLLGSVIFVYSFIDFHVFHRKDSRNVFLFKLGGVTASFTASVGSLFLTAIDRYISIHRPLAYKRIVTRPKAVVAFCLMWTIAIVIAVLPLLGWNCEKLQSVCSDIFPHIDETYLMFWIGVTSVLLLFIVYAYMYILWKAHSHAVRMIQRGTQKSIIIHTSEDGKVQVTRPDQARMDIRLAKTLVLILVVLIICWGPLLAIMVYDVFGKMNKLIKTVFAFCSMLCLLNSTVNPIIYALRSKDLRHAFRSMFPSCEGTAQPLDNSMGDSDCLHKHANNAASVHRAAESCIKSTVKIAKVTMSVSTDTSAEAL

Cannabinoid receptor 2 = Cannabinoid receptor 2 (Homo sapiens, UniProt P34972); experiment: Inhibition of [3H]CP-55940 binding to human recombinant CB2 receptor in CHO cells; type: cell-based
Cannabinoid receptor 2, sequence (P34972 whole entry): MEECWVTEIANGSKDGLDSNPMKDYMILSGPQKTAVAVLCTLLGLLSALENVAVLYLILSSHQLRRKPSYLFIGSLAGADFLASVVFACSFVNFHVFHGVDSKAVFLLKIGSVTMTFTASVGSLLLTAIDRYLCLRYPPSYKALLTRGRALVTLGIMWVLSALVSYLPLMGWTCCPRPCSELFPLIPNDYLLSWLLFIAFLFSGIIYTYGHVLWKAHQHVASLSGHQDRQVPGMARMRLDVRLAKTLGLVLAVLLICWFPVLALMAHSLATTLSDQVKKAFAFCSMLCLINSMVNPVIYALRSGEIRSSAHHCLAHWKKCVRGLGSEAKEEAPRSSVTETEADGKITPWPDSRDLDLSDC

[1] = Bioavailability in rhesus monkey at 0.2 mg/kg, iv and 0.4 mg/kg, po; type: ADME, organism-based, Macaca mulatta; settings: in vivo
[2] = Half life in rhesus monkey at 0.2 mg/kg, iv and 0.4 mg/kg, po; type: ADME, organism-based, Macaca mulatta; settings: in vivo
[3] = Bioavailability in Sprague-Dawley rat at 1 mg/kg, iv and 2 mg/kg, po; type: ADME, organism-based; settings: in vivo
[4] = Half life in dog at 0.2 mg/kg, iv and 0.4 mg/kg, po; type: ADME, organism-based, Canis lupus familiaris; settings: in vivo
Rattus norvegicus [5] = experiment: Reduction in Sprague-Dawley rat body weight at 0.3 mg/kg, po after 14 days relative to control; type: functional; set-up: scale not given: the % may be the effect or the level left
In short: (§1)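 Diet-induced obese (DIO) rats were dosed orally once daily (qd) for 14 days at 0.3, 1 or 3 mg/kg. Body weight change is expressed as percent reduction relative to vehicle-treated animals.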

Rattus norvegicus [6] = experiment: Reduction in Sprague-Dawley rat body weight at 1 mg/kg, po after 14 days relative to control; type: functional; set-up: scale not given: the % may be the effect or the level left
In short: as §1

[7] = Drug level in Sprague-Dawley rat brain at 1 mg/kg, iv after 1 hr; type: ADME, organism-based; set-up: dose 1 mg/kg, route intravenous; settings: read-out: Drug uptake
Rattus norvegicus [8] = experiment: Inhibition of CP-55940-induced decrease in body temperature in Sprague-Dawley rat at 3 mg/kg, iv; type: functional, organism-based; set-up: dose 3 mg/kg
Homo sapiens = species: Homo sapiens; experiment: Protein binding in human liver microsome; type: ADME; settings: microsomes
In short: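 The tritiated compound was incubated with liver microsomes. Irreversible (covalent) binding of radioactivity to microsomal protein was measured after 1 h of incubation and expressed as pmol equiv/mg protein.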

Rattus norvegicus [9] = experiment: Reduction in Sprague-Dawley rat body weight at 3 mg/kg, po after 14 days relative to control; type: functional; set-up: scale not given: the % may be the effect or the level left
In short: as §1

[10] = Bioavailability in dog at 0.2 mg/kg, iv and 0.4 mg/kg, po; type: ADME, organism-based, Canis lupus familiaris; settings: in vivo
[11] = Drug level in Sprague-Dawley rat plasma at 1 mg/kg, iv after 1 hr; type: ADME, organism-based; set-up: dose 1 mg/kg, route intravenous; settings: read-out: Drug uptake
Rattus norvegicus [12] = experiment: Reduction in food uptake in DIO Sprague-Dawley rat at 10 mg/kg, po; type: functional; set-up: scale not given: the % may be the effect or the level left
In short: (§2)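 Diet-induced obese rats were dosed orally. Overnight food intake was measured and reported as % change (mean ± error).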

Rattus norvegicus [13] = experiment: Reduction in food uptake in DIO Sprague-Dawley rat at 3 mg/kg, po; type: functional; set-up: scale not given: the % may be the effect or the level left
In short: as §2

For `C[C@H](NC(=O)C(C)(C)Oc1ccc(Cl)cc1)[C@@H](Cc1ccc(F)cc1)c1ccccc1`, which IC50 (Cannabinoid receptor 1) is on record?
The IC50 was 14 nM.

For `C[C@H](NC(=O)C(C)(C)Oc1ccc(Cl)cc1)[C@@H](Cc1ccccc1Cl)c1ccccc1`, which IC50 (Cannabinoid receptor 1) is on record?
The IC50 was 140 nM.

With `C[C@H](NC(=O)C(C)(C)Oc1ccccc1Cl)[C@@H](Cc1ccc(Cl)cc1)c1ccccc1` as the compound, how does the IC50 (Cannabinoid receptor 1) read?
Its IC50 is 18 nM.

With `C[C@@H](NC(=O)C(C)(C)Oc1ccc(Cl)cc1)[C@H](Cc1ccc(Cl)cc1)c1ccccc1` as the compound, how does the IC50 (Cannabinoid receptor 2) read?
Its IC50 is 1700 nM.

What about the IC50 (Cannabinoid receptor 1) of the same compound?
The IC50 was 170 nM.

Which IC50 (Cannabinoid receptor 2) does the source give for `C[C@H](NC(=O)C(C)(C)Oc1ccncc1)[C@H](Cc1ccc(Cl)cc1)c1ccccc1` here?
The IC50 was 1200 nM.

And the IC50 (Cannabinoid receptor 1)?
Its IC50 is 17 nM.

With `C[C@H](NC(=O)C(C)(C)Oc1ccc(Cl)cc1)[C@@H](Cc1ccc(C(F)(F)F)cc1)c1ccccc1` as the compound, how does the IC50 (Cannabinoid receptor 1) read?
The IC50 was 3.4 nM.

For `C[C@H](NC(=O)C(C)(C)Oc1ccc(C(F)(F)F)cn1)[C@@H](Cc1ccc(Cl)cc1)c1cccc(C#N)c1` [TARANABANT], which bioavailability [1] is on record?
The bioavailability was 31%.

What about the half-life [2] of the same compound?
The half-life was 3.6 h.

What about the bioavailability [3] of the same compound?
Its bioavailability is 74%.

What about the half-life [4] of the same compound?
Its half-life is 14 h.

And the Activity (Rattus norvegicus [5])?
Its Activity is 4%.

And the Activity (Rattus norvegicus [6])?
The Activity was 5%.

What about the concentration at 1 h [7] of the same compound?
The concentration at 1 h was 110 nM.

What about the Activity (Rattus norvegicus [8]) of the same compound?
Its Activity is “Active”.

And the Activity (Homo sapiens)?
Its Activity is 27 pmol/mg.

What about the Activity (Rattus norvegicus [9]) of the same compound?
The Activity was 7%.

What about the bioavailability [10] of the same compound?
The bioavailability was 31%.

And the concentration at 1 h [11]?
Its concentration at 1 h is 180 nM.

Which results are given for `C[C@@H](NC(=O)C(C)(C)Oc1ccc(Cl)cc1)[C@H](Cc1ccc(Cl)cc1)c1ccc(Cl)cc1`?
IC50 (Cannabinoid receptor 2): 600 nM; IC50 (Cannabinoid receptor 1): 13 nM

Which Activity (Rattus norvegicus [12]) does the source give for `C[C@H](NC(=O)C(C)(C)Oc1cc(F)cc(F)c1)[C@@H](Cc1ccc(Cl)cc1)c1ccccc1` here?
The Activity was 81%.

And the bioavailability [3]?
Its bioavailability is 19%.

And the Activity (Rattus norvegicus [13])?
The Activity was 55%.

What about the concentration at 1 h [7] of the same compound?
Its concentration at 1 h is 270 nM.

And the Activity (Homo sapiens)?
The Activity was 1700 pmol/mg.

What about the concentration at 1 h [11] of the same compound?
The concentration at 1 h was 350 nM.

For `C[C@H](NC(=O)C(C)(C)Oc1ccc(Cl)cn1)[C@@H](Cc1ccc(Cl)cc1)c1ccccc1`, which Activity (Homo sapiens) is on record?
The Activity was 300 pmol/mg.

With `C[C@H](NC(=O)C(C)(C)Oc1ccc(Cl)cc1)[C@@H](Cc1ccccc1)c1ccccc1` as the compound, how does the IC50 (Cannabinoid receptor 1) read?
Its IC50 is 33 nM.

Which results are given for `C[C@H](NC(=O)C(C)(C)Oc1ccc(Cl)cc1)[C@@H](Cc1ccc(Cl)cc1)c1ccccc1F`?
IC50 (Cannabinoid receptor 2): 410 nM; IC50 (Cannabinoid receptor 1): 12 nM

Which Activity (Homo sapiens) does the source give for `C[C@H](NC(=O)C(C)(C)Oc1ccccc1)[C@@H](Cc1ccc(Cl)cc1)c1ccccc1` here?
Its Activity is 3900 pmol/mg.

Which results are given for `C[C@H](NC(=O)C(C)(C)Oc1ccc(Cl)cc1)[C@@H](Cc1ccc(Cl)cc1)c1cccc(F)c1`?
IC50 (Cannabinoid receptor 2): 530 nM; IC50 (Cannabinoid receptor 1): 2.8 nM

For `C[C@H](NC(=O)C(C)(C)Oc1ccccn1)[C@@H](Cc1ccc(Cl)cc1)c1ccccc1`, which Activity (Homo sapiens) is on record?
The Activity was 910 pmol/mg.

Which Activity (Homo sapiens) does the source give for `C[C@H](NC(=O)C(C)(C)Oc1ccc(C(F)(F)F)cn1)[C@@H](Cc1ccc(Cl)cc1)c1ccccc1` here?
The Activity was 88 pmol/mg.

For `C[C@H](NC(=O)C(C)(C)Oc1cccnc1)[C@@H](Cc1ccc(Cl)cc1)c1ccccc1`, which IC50 (Cannabinoid receptor 1) is on record?
The IC50 was 19 nM.

For `C[C@H](NC(=O)C(C)(C)Oc1ccc(Cl)cc1)[C@@H](Cc1ccc(Cl)cc1)c1ccc(F)cc1`, which IC50 (Cannabinoid receptor 1) is on record?
Its IC50 is 90 nM.
